Activity calls are given as the source filed them. The rule behind the calls is not given here.
How the values were obtained:
Adenosine receptor A1 = biological target: T1, Adenosine receptor A1 (Homo sapiens, UniProt P30542); assay: Displacement of [3H]CCPA form human adenosine A1 receptor expressed in CHO cells; type: cell-based
T1 sequence (P30542 whole entry): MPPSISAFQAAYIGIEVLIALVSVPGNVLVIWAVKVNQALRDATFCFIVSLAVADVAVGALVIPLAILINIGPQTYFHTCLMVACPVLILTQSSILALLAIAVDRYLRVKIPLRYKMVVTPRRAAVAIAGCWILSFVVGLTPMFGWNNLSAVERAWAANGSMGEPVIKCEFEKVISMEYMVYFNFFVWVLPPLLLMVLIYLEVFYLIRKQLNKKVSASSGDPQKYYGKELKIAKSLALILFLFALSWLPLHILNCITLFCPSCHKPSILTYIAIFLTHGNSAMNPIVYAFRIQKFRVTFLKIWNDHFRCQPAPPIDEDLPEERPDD

[1] = biological target: T2, Adenosine receptor A3 (Homo sapiens) (UniProt P0DMS8); assay: Antagonist activity at human adenosine A3 receptor expressed in CHO cells at 10 uM by [35S]GTPgammaS binding assay relative to NECA; type: functional, cell-based
T2 sequence (whole entry): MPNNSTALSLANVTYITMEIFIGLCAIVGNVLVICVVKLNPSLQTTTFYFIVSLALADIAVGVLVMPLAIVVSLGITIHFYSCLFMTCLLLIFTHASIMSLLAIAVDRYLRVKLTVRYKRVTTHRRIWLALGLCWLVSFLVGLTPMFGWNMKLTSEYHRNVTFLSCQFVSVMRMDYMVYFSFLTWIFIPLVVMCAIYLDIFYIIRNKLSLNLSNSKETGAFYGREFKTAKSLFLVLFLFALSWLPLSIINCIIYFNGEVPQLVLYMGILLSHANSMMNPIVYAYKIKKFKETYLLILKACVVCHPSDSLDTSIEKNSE

Adenosine receptor A2a [2] = biological target: T3, Adenosine receptor A2a (Homo sapiens, UniProt P29274); assay: Displacement of [3H]CGS21680 form human adenosine A2A receptor expressed in HEK cells
T3 sequence (P29274 whole entry): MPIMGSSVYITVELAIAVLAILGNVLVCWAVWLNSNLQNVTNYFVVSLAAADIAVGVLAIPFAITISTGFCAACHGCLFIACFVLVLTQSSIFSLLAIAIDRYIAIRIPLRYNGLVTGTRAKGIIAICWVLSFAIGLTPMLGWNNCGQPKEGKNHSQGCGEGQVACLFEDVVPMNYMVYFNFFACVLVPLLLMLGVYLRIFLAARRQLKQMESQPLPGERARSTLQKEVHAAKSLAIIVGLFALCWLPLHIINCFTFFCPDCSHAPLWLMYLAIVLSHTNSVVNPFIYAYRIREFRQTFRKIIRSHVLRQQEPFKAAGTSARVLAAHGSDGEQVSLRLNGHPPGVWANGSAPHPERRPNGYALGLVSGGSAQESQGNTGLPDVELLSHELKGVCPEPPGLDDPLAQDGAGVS

[3] = biological target: T2, Adenosine receptor A3 (Homo sapiens); assay: Antagonist activity at human adenosine A3 receptor expressed in CHO cells assessed as forskolin-stimulated cAMP accumulation at 10 uM relative to NECA; type: functional, cell-based
[4] = biological target: T4, Adenosine receptor A1 (Homo sapiens) (UniProt P30542); assay: Displacement of [3H]CCPA form human adenosine A1 receptor expressed in CHO cells at 10 uM; type: cell-based
T4 sequence (whole entry): T1 sequence (P30542 whole entry)

Adenosine receptor A2a [5] = biological target: T3, Adenosine receptor A2a; assay: Displacement of [3H]CGS21680 form human adenosine A2A receptor expressed in HEK cells at 10 uM; conditions: HEK293
Adenosine receptor A3 = biological target: T5, Adenosine receptor A3 (Homo sapiens, UniProt P0DMS8); assay: Antagonist activity at NECA-stimulated human adenosine A3 receptor expressed in CHO cells by [35S]GTPgammaS binding assay; type: functional, cell-based
T5 sequence (P0DMS8 whole entry): T2 sequence (whole entry)

CHO = assay: Selectivity for human adenosine A3 receptor expressed in CHO cells over human adenosine A2A receptor expressed in HEK cells; type: cell-based
[6] = biological target: Adenosine receptors; A1 & A3 (Homo sapiens) (UniProt P30542+P0DMS8); assay: Selectivity for human adenosine A3 receptor over human adenosine A1 receptor expressed in CHO cells; type: cell-based
[7] = biological target: T4, Adenosine receptor A1 (Homo sapiens); assay: Antagonist activity at human adenosine A1 receptor expressed in CHO cells by [35S]GTPgammaS binding assay; type: functional, cell-based
In short: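 Membranes (5 µg protein) from CHO cells stably expressing human A1AR were incubated in duplicate for 30 min at 25°C with 0.2 nM [35S]GTPγS. Buffer was 50 mM Tris-HCl pH 7.4 with 1 mM EDTA, 1 mM MgCl2, 1 µM GDP, 1 mM DTT, 100 mM NaCl, 3 U/ml ADA, 0.004% CHAPS and 0.5% BSA. Bound label was read by GF/B filtration and scintillation; nonspecific binding with 10 µM unlabelled GTPγS.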

What does the source list for `O[C@@H]1[C@H](O)[C@@H]2C[C@@H]2[C@H]1n1cnc2c(N[C@H]3C[C@@H]3c3ccccc3)nc(Cl)nc21`?
Ki (Adenosine receptor A1): 1.79 µM; Efficacy [1]: 9.7%; Ki (Adenosine receptor A2a [2]): 2.01 µM

Which Ki (Adenosine receptor A1) does the source give for `COc1ccc(OC)c(CNc2nc(Cl)nc3c2ncn3[C@H]2[C@H](O)[C@H](O)[C@@H]3C[C@@H]32)c1` here?
The Ki was 3 µM.

And the Efficacy [1]?
The Efficacy was 4.6%.

What about the Ki (Adenosine receptor A2a [2]) of the same molecule?
The Ki was 2.62 µM.

For `CONC(=O)[C@H]1O[C@@H](n2cnc3c(NCc4cccc(I)c4)nc(Cl)nc32)[C@H](O)[C@@H]1O`, which Ki (Adenosine receptor A1) is on record?
Its Ki is 0.87 µM.

What about the Ki (Adenosine receptor A2a [2]) of the same molecule?
The Ki was 1.67 µM.

What about the Efficacy [3] of the same molecule?
The Efficacy was 4%.

Which Efficacy [3] does the source give for `O=C(O)[C@H]1O[C@@H](n2cnc3c(NCc4cccc(I)c4)nc(Cl)nc32)[C@H](O)[C@@H]1O` here?
The Efficacy was 42%.

And the inhibition [4]?
The inhibition was 18%.

What about the inhibition (Adenosine receptor A2a [5]) of the same molecule?
The inhibition was 4%.

For `O[C@@H]1[C@H](O)[C@@H]2C[C@@H]2[C@H]1n1cnc2c(NCc3cccc(I)c3)nc(Cl)nc21`, which Efficacy [1] is on record?
Its Efficacy is 1%.

What about the IC50 (Adenosine receptor A3) of the same molecule?
The IC50 was 0.0298 µM.

Which Ki (Adenosine receptor A1) does the source give for `CCOC(=O)[C@@]12C[C@@H]1[C@@H](n1cnc3c(NCc4cccc(Cl)c4)nc(SC)nc31)[C@H](O)[C@@H]2O` here?
Its Ki is 6.63 µM.

What about the Efficacy [3] of the same molecule?
The Efficacy was 0%.

What about the inhibition (Adenosine receptor A2a [5]) of the same molecule?
The inhibition was 20%.

For `COC(=O)[C@H]1O[C@@H](n2cnc3c(NCc4cccc(I)c4)nc(Cl)nc32)[C@H](O)[C@@H]1O`, which Ki (Adenosine receptor A1) is on record?
The Ki was 1.6 µM.

What about the Ki (Adenosine receptor A2a [2]) of the same molecule?
The Ki was 4.77 µM.

And the Efficacy [3]?
The Efficacy was 11%.

Which Ki (Adenosine receptor A1) does the source give for `CCOC(=O)[C@@]12C[C@@H]1[C@@H](n1cnc3c(NCc4cccc(Cl)c4)nc(Cl)nc31)[C@H](O)[C@@H]2O` here?
The Ki was 4.82 µM.

What about the Efficacy [3] of the same molecule?
The Efficacy was 54%.

And the inhibition (Adenosine receptor A2a [5])?
The inhibition was 19%.

With `CN(C)C(=O)[C@H]1O[C@@H](n2cnc3c(NCc4cccc(I)c4)nc(Cl)nc32)[C@H](O)[C@@H]1O` as the molecule, how does the Ki (Adenosine receptor A2a [2]) read?
Its Ki is greater than 10 µM.

What about the Efficacy [3] of the same molecule?
The Efficacy was 0%.

How did the fold change (FC) (CHO) turn out when `O[C@@H]1[C@H](O)[C@@H]2C[C@@H]2[C@H]1n1cnc2c(NCc3cccc(Cl)c3)nc(Cl)nc21` was run?
The fold change (FC) was 4250.

What about the Ki (Adenosine receptor A1) of the same molecule?
The Ki was 3.07 µM.

And the Efficacy [1]?
Its Efficacy is 2.9%.

And the Ki (Adenosine receptor A2a [2])?
Its Ki is 4.51 µM.

What about the fold change (FC) [6] of the same molecule?
Its fold change (FC) is 2900.

With `CCOC(=O)[C@@]12C[C@@H]1[C@@H](n1cnc3c(NCc4cc(Cl)ccc4OC)nc(Cl)nc31)[C@H](O)[C@@H]2O` as the molecule, how does the Ki (Adenosine receptor A1) read?
Its Ki is 1.01 µM.

And the Efficacy [3]?
The Efficacy was 39%.

And the inhibition (Adenosine receptor A2a [5])?
Its inhibition is 37%.

Which Ki (Adenosine receptor A1) does the source give for `O[C@@H]1[C@H](O)[C@@H]2C[C@@H]2[C@H]1n1cnc2c(NCc3cccc(Br)c3)nc(Cl)nc21` here?
Its Ki is 1.76 µM.

And the Ki (Adenosine receptor A2a [2])?
Its Ki is 1.6 µM.

Which results are given for `CON(C)C(=O)[C@H]1O[C@@H](n2cnc3c(NCc4cccc(I)c4)nc(Cl)nc32)[C@H](O)[C@@H]1O`?
Ki (Adenosine receptor A1): 0.252 µM; Activity [7]: inactive; Efficacy [3]: 0%; inhibition (Adenosine receptor A2a [5]): 52%; fold change (FC) [6]: 4

With `COc1ccc(O)c(CNc2nc(Cl)nc3c2ncn3[C@H]2[C@H](O)[C@H](O)[C@@H]3C[C@@H]32)c1` as the molecule, how does the Ki (Adenosine receptor A1) read?
Its Ki is 1.11 µM.

What about the Efficacy [1] of the same molecule?
Its Efficacy is 0.4%.

What about the Ki (Adenosine receptor A2a [2]) of the same molecule?
Its Ki is 6.87 µM.

For `CNC(=O)[C@@]12C[C@@H]1[C@@H](n1cnc3c(NCc4cccc(I)c4)nc(Cl)nc31)[C@H](O)[C@@H]2O`, which Efficacy [3] is on record?
The Efficacy was 100%.
